In brackets after ≈: the same amount, converted by molar mass. Activity calls are given as the source filed them. No cut-off for these calls is given here.
Tests used:
Influenza A virus [1] = assay: Antiviral activity against influenza A virus H1N1 infected in dog MDCK cells assessed as inhibition of virus-induced cytopathogenicity after 48 hrs by crystal violet staining method; assay type: functional, organism-based
In short: (§1)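 Virus–cell pairings were EV71 in RD, CVB5 in HepG2, ADV7 in HeLa and influenza A H1N1 in MDCK. Compounds were added […], and total infectivity was read by crystal violet staining. EC50 is the concentration reducing viral replication by 50%. Values are mean SD of three independent experiments.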

[2] = Selectivity index, ratio of CC50 for human HeLa cells to EC50 for Adenovirus type 7 infected in human HeLa cells; assay type: toxicity, cell-based; conditions: read-out: Ratio CC50/EC50
In short: (§2)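 Antiviral pairings were EV71 in RD cells, CVB5 in HepG2 cells and ADV7 in HeLa cells. Compounds were added […], and total infectivity was read by crystal violet staining. EC50 is the concentration that cut viral replication by 50%. CC50 came from MTT relative to 0.1% DMSO mock control. SI = CC50/EC50. Data are from three independent experiments.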

unidentified adenovirus [3] = assay: Antiviral activity against Adenovirus type 7 infected in human HeLa cells assessed as inhibition of virus-induced cytopathogenicity after 48 hrs by crystal violet staining method; assay type: functional, organism-based; conditions: for EC50: unidentified adenovirus, type 7, HeLa, 48 h; in short: as §1
[4] = Cytotoxicity against human HeLa cells after 72 hrs by MTT assay; assay type: cell-based
In short: (§3)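 MTT assay on RD (rhabdomyosarcoma), HepG2 and HeLa cell lines. CC50 is the concentration that cut cell viability by 50% relative to 0.1% DMSO-treated mock-control cells. Values are mean and SD of three independent experiments.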

[5] = Selectivity index, ratio of CC50 for human HepG2 cells to EC50 for Coxsackievirus B5 infected in human HepG2 cells; assay type: toxicity, cell-based; conditions: read-out: Ratio CC50/EC50; in short: as §2
Coxsackievirus B5 [6] = assay: Antiviral activity against Coxsackievirus B5 infected in human HepG2 cells assessed as inhibition of virus-induced cytopathogenicity after 48 hrs by crystal violet staining method; assay type: functional, organism-based; conditions: for EC50: Enterovirus B, HepG2, 48 h; in short: as §1
[7] = Cytotoxicity against human HepG2 cells after 72 hrs by MTT assay; assay type: cell-based; in short: as §3
[8] = Selectivity index, ratio of CC50 for human rhabdomyosarcoma cells to EC50 for Enterovirus 71 infected in human rhabdomyosarcoma cells; assay type: toxicity; conditions: read-out: Ratio CC50/EC50; in short: as §2
Enterovirus [9] = assay: Antiviral activity against Enterovirus 71 infected in human rhabdomyosarcoma cells assessed as inhibition of virus-induced cytopathogenicity after 48 hrs by crystal violet staining method; assay type: functional, organism-based; conditions: for EC50: Enterovirus, 71, 48 h; in short: as §1
[10] = Cytotoxicity against human rhabdomyosarcoma cells after 72 hrs by MTT assay; assay type: cell-based, Rhabdomyosarcoma cell; in short: as §3
Enterovirus [11] = assay: Antiviral activity against Enterovirus 71 infected in human rhabdomyosarcoma cells assessed as inhibition of virus-induced cytopathogenicity at 16 ug/ml after 48 hrs by crystal violet staining method; assay type: functional; conditions: Enterovirus, 71, 48 h
In short: (§4)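 Single-concentration screen with these pairings: RD/EV71, HepG2/CVB5, HeLa/ADV7, MDCK/H1N1. Cells were infected and kept 48 h in the presence of compound at one fixed concentration; some EV71 tests used the lower level. Inhibition of virus proliferation was read by crystal violet staining.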

Influenza A virus [12] = assay: Antiviral activity against influenza A virus H1N1 infected in dog MDCK cells assessed as inhibition of virus-induced cytopathogenicity at 32 ug/ml after 48 hrs by crystal violet staining method; assay type: functional, organism-based; in short: as §4
unidentified adenovirus [13] = assay: Antiviral activity against Adenovirus type 7 infected in human HeLa cells assessed as inhibition of virus-induced cytopathogenicity at 32 ug/ml after 48 hrs by crystal violet staining method; assay type: functional; conditions: for inhibition at 32 µg/mL: type 7, HeLa; in short: as §4
Coxsackievirus B5 [14] = assay: Antiviral activity against Coxsackievirus B5 infected in human HepG2 cells assessed as inhibition of virus-induced cytopathogenicity at 32 ug/ml after 48 hrs by crystal violet staining method; assay type: functional; conditions: for inhibition at 32 µg/mL: Enterovirus B, HepG2, 48 h; in short: as §4
Enterovirus [15] = assay: Antiviral activity against Enterovirus 71 infected in human rhabdomyosarcoma cells assessed as inhibition of virus-induced cytopathogenicity at 32 ug/ml after 48 hrs by crystal violet staining method; assay type: functional; conditions: for inhibition at 32 µg/mL: Enterovirus, 71, 48 h; in short: as §4

| SMILES | inhibition (INH) (Influenza A virus [1]) | selectivity ratio [2] | inhibition (unidentified adenovirus [3]) | EC50 (unidentified adenovirus [3]) | CC50 at 72 h [4] | selectivity ratio [5] | inhibition (Coxsackievirus B5 [6]) | EC50 (Coxsackievirus B5 [6]) | CC50 at 72 h [7] | selectivity ratio [8] | inhibition (Enterovirus [9]) | EC50 (Enterovirus [9]) | CC50 at 72 h [10] | inhibition (Influenza A virus [12]) | inhibition at 32 µg/mL (unidentified adenovirus [13]) | inhibition at 32 µg/mL (Coxsackievirus B5 [14]) | also measured |
| --- | --- | --- | --- | --- | --- | --- | --- | --- | --- | --- | --- | --- | --- | --- | --- | --- | --- |
| Nc1sc2c(c1-c1nc3cc(Cl)ccc3s1)CCCC2 | <50% | 20.9 | Dose-dependent effect | 5 µg/mL (≈ 15.6 µM) | 107 µg/mL (≈ 333 µM) | 26.7 | Dose-dependent effect | 3.5 µg/mL (≈ 10.9 µM) | 93.7 µg/mL (≈ 292 µM) | 33.7 | Dose-dependent effect | 1.3 µg/mL (≈ 4.05 µM) | 43.5 µg/mL (≈ 136 µM) |  |  |  |  |
| NC(=O)c1ncn([C@@H]2O[C@H](CO)[C@@H](O)[C@H]2O)n1 [RIBAVIRIN] |  | > 15 |  | 27.8 µg/mL (≈ 114 µM) | > 500 µg/mL | > 20 |  | 22.3 µg/mL (≈ 91.3 µM) | > 500 µg/mL | > 10 |  | 49.2 µg/mL (≈ 201 µM) | > 500 µg/mL |  |  |  |  |
| Fc1ccc(/C=N/c2sc3c(c2-c2nc4ccccc4s2)CCCC3)cc1 | <50% | 13.1 | Dose-dependent effect | 21.1 µg/mL (≈ 53.8 µM) | 277 µg/mL (≈ 705 µM) | 33.2 | Dose-dependent effect | 9.7 µg/mL (≈ 24.7 µM) | 324 µg/mL (≈ 826 µM) | 32.8 | Dose-dependent effect | 6.9 µg/mL (≈ 17.6 µM) | 230 µg/mL (≈ 586 µM) | Active | 60% | 60% | inhibition at 16 µg/mL (Enterovirus [11]): 60% |
| Oc1ccccc1/C=N/c1sc2c(c1-c1nc3ccccc3s1)CCCC2 | <50% | 11.1 | Dose-dependent effect | 10.8 µg/mL (≈ 27.7 µM) | 122 µg/mL (≈ 312 µM) | 20.8 | Dose-dependent effect | 5.4 µg/mL (≈ 13.8 µM) | 114 µg/mL (≈ 292 µM) | 20.3 | Dose-dependent effect | 2 µg/mL (≈ 5.12 µM) | 42.4 µg/mL (≈ 108 µM) | Active | 60% | 60% | inhibition at 16 µg/mL (Enterovirus [11]): 60% |
| C(=N\c1sc2c(c1-c1nc3ccccc3s1)CCCC2)/c1ccc2c(c1)OCO2 | <50% |  |  |  | 568 µg/mL (≈ 1360 µM) |  |  |  | 329 µg/mL (≈ 787 µM) | 9.1 |  | 32.6 µg/mL (≈ 77.9 µM) | 299 µg/mL (≈ 714 µM) | Active |  |  | inhibition (unidentified adenovirus [13]): Active; inhibition (Coxsackievirus B5 [14]): Active; inhibition (Enterovirus [15]): Active; inhibition (INH) (unidentified adenovirus [3]): <50%; inhibition (INH) (Coxsackievirus B5 [6]): <50% |
| Nc1sc2c(c1-c1nc3ccccc3s1)CCCC2 | <50% |  |  |  | 475 µg/mL (≈ 1660 µM) | 11.9 |  | 14.5 µg/mL (≈ 50.6 µM) | 163 µg/mL (≈ 570 µM) | 17.8 |  | 14.1 µg/mL (≈ 49.2 µM) | 253 µg/mL (≈ 883 µM) |  |  |  | inhibition (INH) (unidentified adenovirus [3]): <50% |
| C(=N\c1sc2c(c1-c1nc3ccccc3s1)CCCC2)/c1ccccc1 | <50% | 26.5 |  | 12.5 µg/mL (≈ 33.4 µM) | 333 µg/mL (≈ 890 µM) | 9.3 |  | 32.9 µg/mL (≈ 87.8 µM) | 308 µg/mL (≈ 821 µM) | 4.9 |  | 14.2 µg/mL (≈ 37.9 µM) | 71.1 µg/mL (≈ 190 µM) | Active | 60% | 60% | inhibition at 32 µg/mL (Enterovirus [15]): 60% |
| Nc1sc2c(c1-c1nc3cc(Cl)ccc3s1)CCC2 | <50% | 7.6 | Dose-dependent effect | 9.8 µg/mL (≈ 31.9 µM) | 75.1 µg/mL (≈ 245 µM) | 10.4 | Dose-dependent effect | 6.4 µg/mL (≈ 20.9 µM) | 67.8 µg/mL (≈ 221 µM) | 46.9 | Dose-dependent effect | 1.2 µg/mL (≈ 3.91 µM) | 59.1 µg/mL (≈ 193 µM) |  |  |  |  |
| Oc1ccccc1/C=N/c1sc2c(c1-c1nc3ccccc3s1)CCC2 | <50% | 9.6 |  | 17.4 µg/mL (≈ 46.2 µM) | 168 µg/mL (≈ 446 µM) | 13.8 |  | 11.1 µg/mL (≈ 29.5 µM) | 156 µg/mL (≈ 414 µM) | 12.6 |  | 7.9 µg/mL (≈ 21 µM) | 100 µg/mL (≈ 266 µM) | Active | 60% | 60% | inhibition at 32 µg/mL (Enterovirus [15]): 50% |

From ChEMBL document CHEMBL2417493, “Novel cycloalkylthiophene-imine derivatives bearing benzothiazole scaffold: synthesis, characterization and antiviral activity evaluation” (Bioorg Med Chem Lett, 2013)
